zfTRPN1 agonist = zebrafish TRPN1 (NompC) channel agonism | AID 1424 | activation, % at 3 µM | 0.18% of 220,000 active | HEK293 zebrafish TRPN1-YFP, Fluo-8 calcium fluorescence; 100% = response to 87 µM carbachol;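 active = activation above its plate's cutoff, the mean activation of test wells on that plate plus 3 SD, cut at about 19% in these data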;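 also: 0% = DMSO alone and 100% = 87 µM carbachol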
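System: zebrafish TRPN1-YFP in HEK293 cells / Dosing: 3 µM single point / Timing: dye loading 1 h at 37 °C, then 30 min room temperature / Signal: Fluo-8 calcium fluorescence, excitation 470-495 nm, emission 515-575 nm / Read-out basis: percent activation from peak over basal fluorescence ratio, control-normalized / Control set: high carbachol 87 µM, low DMSO alone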
TRPML3 agonist = activates the human TRPML3 channel; HEK293 TRPML3-YFP, Fluo-8 calcium fluorescence; 100% = the carbachol control signal; activation, % at 3 µM; 0.29% of 220,000 active; AID 1448;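 active = activation above its plate's cutoff, the mean activation of the plate's test wells plus 3 SD, cut at about 12% in these data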;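 also: 0% = DMSO only wells and 100% = carbachol wells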
Target sequence (Q8TDD5 whole entry, looked up): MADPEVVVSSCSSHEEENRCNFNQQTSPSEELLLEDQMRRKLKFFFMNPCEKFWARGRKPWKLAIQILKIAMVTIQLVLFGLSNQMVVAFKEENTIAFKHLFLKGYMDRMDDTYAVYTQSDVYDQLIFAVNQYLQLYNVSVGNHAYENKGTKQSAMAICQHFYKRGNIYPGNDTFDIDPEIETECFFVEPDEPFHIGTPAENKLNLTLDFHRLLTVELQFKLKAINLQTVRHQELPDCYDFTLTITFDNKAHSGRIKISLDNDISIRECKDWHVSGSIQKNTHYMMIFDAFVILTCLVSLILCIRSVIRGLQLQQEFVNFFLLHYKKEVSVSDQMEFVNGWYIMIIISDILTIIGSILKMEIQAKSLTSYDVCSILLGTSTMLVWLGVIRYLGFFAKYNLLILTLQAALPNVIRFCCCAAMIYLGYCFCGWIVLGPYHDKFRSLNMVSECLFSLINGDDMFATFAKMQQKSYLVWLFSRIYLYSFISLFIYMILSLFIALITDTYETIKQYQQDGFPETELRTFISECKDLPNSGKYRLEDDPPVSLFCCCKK
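system = HEK293 cells stably carrying human TRPML3-YFP | doses = one concentration, 3 µM nominal, 0.3% DMSO | timing = dye loading 1 h 37 °C then 30 min ambient, 125 s read | detection = Fluo-8 calcium dye fluorescence, ex 470-495, em 515-575 nm | benchmarks = high control carbachol 87 µM, low control DMSO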
OX1R antag-1 = antagonists of human orexin 1 receptor. O43613. CHO/OX1R cells, Fluo-8 calcium fluorescence, orexin A. inhibition, % at 5 µM. 0.43% of 330,000 active. AID 434989;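 active = inhibition above its plate's threshold, mean inhibition of all tested compounds on the plate plus 3 SD, cut at about 37% in these data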;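 also: 0% = orexin A challenge wells and 100% = SB-334867-A antagonist wells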
CHO parental Ca = counter-screen: ATP calcium response change in parental CHO cells. parental CHO-K1, ATP-induced calcium, Fluo-8 fluorescence. inhibition, % at 5.6 µM. 0.63% of 330,000 active;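 active = inhibition above that plate's mean sample inhibition plus 3 SD, cut at about 26% in these data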;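 also: 0% = ATP-challenged DMSO wells and 100% = DMSO wells without ATP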
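Material – parental CHO cells · Reagent – ATP stimulus · Compound – single nominal dose of 5.6 µM per compound · Detection – Fluo-8 fluorescence · Read-out basis – percent inhibition of calcium signal · Controls – ATP-challenged DMSO wells low, unchallenged DMSO wells high · Repeats – no replicates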
OX1R antag-2 = blocks the human orexin 1 receptor; O43613; OX1R-expressing cells, FRET antagonist read-out; inhibition, % at 6.6 µM; 1.8% of 330,000 active; AID 485270; in the data active = inhibition mostly above about 38%, no sharp cut-off; inactive = mostly below about 40%;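 also: 0% = agonist challenge alone and 100% = reference antagonist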
GPR7 antag = blocks human GPR7 receptor signaling; GPR7-expressing cells, fluorescence antagonist assay; 1.1% of 290,000 active; inhibition, % at 4.4 µM; in the data active = inhibition above about 16%, passing the limit was not always enough;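 also: cells stimulated with the agonist NPW; 0% = agonist with vehicle and 100% = vehicle without agonist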
OX1R HTRF confirm = confirmation of human orexin 1 receptor antagonists, HTRF format; shares compounds with OX1R antag-2; OX1R-expressing cells, HTRF antagonist assay; inhibition, % at 6.6 µM; 49% of 1,800 active; in the data active = inhibition above about 55%;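 also: CHO cells expressing OX1R stimulated with orexin A at about EC80; 0% = agonist challenge alone and 100% = reference antagonist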
CHO-K1 HTRF cnt = counter-screen: parental CHO-K1 HTRF response | shares compounds with OX1R antag-2 | parental CHO-K1 cells, HTRF counterscreen | inhibition, % at 6.6 µM | 48% of 1,800 active; in the data active = inhibition above about 17%;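 also: 0% = agonist challenge with vehicle and 100% = vehicle alone without agonist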
* marks the source's active call; other numbers are inactive results. In the library only some 3.2% were active in any assay of this set; here they are far more common.

How did CC(C)N(Cc1nc(-c2ccccc2)no1)C(=O)Cc1ccccc1 do in these assays?
zfTRPN1 agonist: -0.2; TRPML3 agonist: -0.1; OX1R antag-1: 9.6; CHO parental Ca: -14.5; OX1R antag-2: 78.2*; GPR7 antag: 0.2; OX1R HTRF confirm: 51.9; CHO-K1 HTRF cnt: -14.9

How did NC(=O)CNC(=O)[C@@H]1CC2(CC(c3cccc([N+](=O)[O-])c3)=NO2)CN1C(=O)c1ccccc1 (stereo partly specified) do in these assays?
zfTRPN1 agonist: 1.3; TRPML3 agonist: 0.6; OX1R antag-1: -6.7; CHO parental Ca: -6.2; OX1R antag-2: 43.8; GPR7 antag: 1.2

Results for Cc1cc(C(F)(F)F)n2nc(-c3sccc3-n3cccc3)cc2n1 ?
zfTRPN1 agonist: 0.9; TRPML3 agonist: 0.1; OX1R antag-1: -47.8; CHO parental Ca: -19.7; OX1R antag-2: 12.2; GPR7 antag: 6.8

Results for N#CCc1nn2c3c(cnc2c1C#N)C(=O)CCC3 ?
zfTRPN1 agonist: 2.6; TRPML3 agonist: 0.7; OX1R antag-1: -14.2; CHO parental Ca: -4.5; OX1R antag-2: 30.8; GPR7 antag: -4.2

What do the screens show for `CCc1nc2ccc(C(=O)Nc3cccc(C(C)=O)c3)cc2nc1CC`?
zfTRPN1 agonist: 2.4; TRPML3 agonist: 0.1; OX1R antag-1: 1.5; CHO parental Ca: -19.2; OX1R antag-2: 80.9*; GPR7 antag: -7.6; OX1R HTRF confirm: 33.2; CHO-K1 HTRF cnt: 4.9

What do the screens show for `Cc1ccc([C@@H]2CC=C(C(=O)O)[C@H](c3ccccc3F)N2S(=O)(=O)c2ccccc2C)cc1`?
OX1R antag-1: 29.6; CHO parental Ca: -10.2; OX1R antag-2: 78.4*; OX1R HTRF confirm: 81.3*; CHO-K1 HTRF cnt: 0.6

Results for COc1ccc2nc(C)cc(SCC(=O)NNC(=O)COc3ccc(C)cc3)c2c1 ?
zfTRPN1 agonist: 0.2; TRPML3 agonist: -0.4; OX1R antag-1: 6.1; CHO parental Ca: 7.4; OX1R antag-2: 32.8; GPR7 antag: -5.0

What do the screens show for `c1ccc2c(N3CCCCCC3)nc(-c3ccncc3)nc2c1`?
zfTRPN1 agonist: -1.5; TRPML3 agonist: 0.3; OX1R antag-1: -19.7; CHO parental Ca: -50.2; OX1R antag-2: 88.1*; GPR7 antag: -0.1; OX1R HTRF confirm: 40.7; CHO-K1 HTRF cnt: 7.6

What do the screens show for `O=C(NC1CCCC(C(F)(F)F)C1)c1ccc([N+](=O)[O-])o1` (stereo unspecified)?
OX1R antag-1: -15.1; CHO parental Ca: -7.2; OX1R antag-2: 19.6

Results for [O-][n+]1onc2c3ccnnc3ccc21 ?
zfTRPN1 agonist: -0.2; TRPML3 agonist: 0.2; OX1R antag-1: 1.1; CHO parental Ca: -9.1; OX1R antag-2: 150.5*; GPR7 antag: 2.1; OX1R HTRF confirm: 50.0; CHO-K1 HTRF cnt: 82.8*

Results for NC(=O)C1CCN(C2=C(NS(=O)(=O)c3ccc(Cl)cc3)C(=O)c3ccccc3C2=O)CC1 ?
zfTRPN1 agonist: -1.7; TRPML3 agonist: -1.3; OX1R antag-1: -34.3; CHO parental Ca: -7.2; OX1R antag-2: 179.3*; GPR7 antag: -11.7; OX1R HTRF confirm: 52.8; CHO-K1 HTRF cnt: 56.9*

How did Cc1ccc[n+](Cc2ccc([N+](=O)[O-])cc2)c1 do in these assays?
zfTRPN1 agonist: 0.5; TRPML3 agonist: 0.4; OX1R antag-1: -5.5; CHO parental Ca: -0.1; OX1R antag-2: 36.9; GPR7 antag: -9.4

How did CCOc1ccc(CC(=O)Nc2sc(Cc3ccccc3)cc2C(N)=O)cc1OCC do in these assays?
zfTRPN1 agonist: 0.4; TRPML3 agonist: 0.2; OX1R antag-1: 14.2; CHO parental Ca: -17.3; OX1R antag-2: 78.8*; GPR7 antag: -9.7; OX1R HTRF confirm: 87.6*; CHO-K1 HTRF cnt: 1.9

How did COc1c(C)cc(C(=O)C2CCCN(C(=O)c3ccc4cc[nH]c4c3)C2)cc1C (stereo unspecified) do in these assays?
zfTRPN1 agonist: -0.3; TRPML3 agonist: 0.7; OX1R antag-1: -5.5; CHO parental Ca: -22.2; OX1R antag-2: 82.4*; GPR7 antag: -6.6; OX1R HTRF confirm: 71.9*; CHO-K1 HTRF cnt: -4.4

Results for CCOC(=O)c1ccc(NC(=S)N(CCN2CCCCCC2)Cc2cccs2)cc1 ?
zfTRPN1 agonist: -0.2; TRPML3 agonist: 1.4; OX1R antag-1: -34.9; CHO parental Ca: -14.1; OX1R antag-2: 18.7; GPR7 antag: -3.1

Results for Cn1c(=O)c2nc3ccccc3nc2n(C)c1=O ?
zfTRPN1 agonist: 0.0; TRPML3 agonist: 1.1; OX1R antag-1: 13.4; CHO parental Ca: 7.0; OX1R antag-2: 159.7*; GPR7 antag: 0.6; OX1R HTRF confirm: 92.3*; CHO-K1 HTRF cnt: 95.3*

What do the screens show for `Cc1cc(N2CCCC2)nc(-c2ccccc2O)n1`?
zfTRPN1 agonist: 0.3; TRPML3 agonist: 0.7; OX1R antag-1: -17.5; CHO parental Ca: -0.5; OX1R antag-2: 10.6; GPR7 antag: 3.3

How did Cc1ccccc1C(=O)NCC(=O)OCCCOC(=O)CNC(=O)c1ccccc1C do in these assays?
OX1R antag-1: -2.7; CHO parental Ca: -24.4; OX1R antag-2: 3.3

How did Cc1ccc(NNC(=O)c2ccc(Cl)cc2)nn1 do in these assays?
zfTRPN1 agonist: -1.0; TRPML3 agonist: 0.2; OX1R antag-1: -9.9; CHO parental Ca: -3.0; OX1R antag-2: 0.5; GPR7 antag: -3.1

What do the screens show for `O=c1[nH]c(=O)c2nc(-c3ccc(Cl)cc3)cnc2[nH]1`?
zfTRPN1 agonist: -0.4; TRPML3 agonist: 0.6; OX1R antag-1: -5.0; CHO parental Ca: -6.4; OX1R antag-2: 77.5*; GPR7 antag: -12.1; OX1R HTRF confirm: 51.5; CHO-K1 HTRF cnt: 68.4*

Results for Cc1ccccc1NC(=O)CSc1nnc2ccc(-c3ccncc3)nn12 ?
OX1R antag-1: -18.0; CHO parental Ca: -14.3; OX1R antag-2: 79.4*; OX1R HTRF confirm: 30.1; CHO-K1 HTRF cnt: 35.9*

Results for COc1ccc2cc(C(=O)C3CCCN(C(=O)c4cnccn4)C3)ccc2c1 (stereo unspecified) ?
zfTRPN1 agonist: -0.5; TRPML3 agonist: -0.1; OX1R antag-1: -15.0; CHO parental Ca: -12.3; OX1R antag-2: 97.2*; GPR7 antag: 5.7; OX1R HTRF confirm: 18.9; CHO-K1 HTRF cnt: -5.7

How did O=C(NC(=S)NNC(=O)c1cccs1)c1ccccc1 do in these assays?
OX1R antag-1: -3.5; CHO parental Ca: 3.0; OX1R antag-2: 3.9; GPR7 antag: -11.0

How did CC1CCCCN1C(=O)Cn1cnc2cc([N+](=O)[O-])ccc2c1=O (stereo unspecified) do in these assays?
zfTRPN1 agonist: 1.5; TRPML3 agonist: 0.5; OX1R antag-1: -10.1; CHO parental Ca: -13.3; OX1R antag-2: 122.9*; GPR7 antag: -8.1; OX1R HTRF confirm: 81.0*; CHO-K1 HTRF cnt: 85.8*

Source: PubChem BioAssay
